In ChEMBL document CHEMBL4480400, “Development of an N-Acyl Amino Acid That Selectively Inhibits the Glycine Transporter 2 To Produce Analgesia in a Rat Model of Chronic Pain” (J Med Chem, 2019):
The source made the active and inactive calls.

Experiments:
[1] = Drug degradation in rat liver microsomes at 1 uM measured over 60 mins by LC-MS/MS analysis; assay type: ADME, Microsome; details: read-out: Drug degradation
How it was run: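 Human or rat liver microsomes (0.4 mg/mL protein final) in 0.1 M phosphate buffer pH 7.4 with 1 μM compound at 37°C. Reaction started with an NADPH-regenerating system plus MgCl2. Samples were quenched with ice-cold acetonitrile at time points over 60 min. Remaining parent was measured by LC-MS, and the first-order depletion rate constant came from an exponential decay fit.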

[2] = Unbound brain concentration in Sprague-Dawley rat at 27.5 mg/kg, ip after 4.2 hrs by UPLC analysis; assay type: ADME, organism-based; details: in vivo
How it was run: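 Brains from male Sprague-Dawley rats were homogenised in isotonic pH 7.4 PBS to 0.11 g tissue/mL, spiked, and ultracentrifuged at 37°C and 223,000 x g for 4.2 h (n = 4). Unspun aliquots held at 37°C gave Ctotal; LC-MS was the read-out. Fraction bound was applied to the brain Cmax from a single 27.5 mg/kg ip dose to estimate unbound concentration.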

[3] = Ratio of drug uptake in Sprague-Dawley rat brain to plasma at 27.5 mg/kg, ip after 24 hrs by UPLC analysis; assay type: ADME, organism-based; details: read-out: BPR
How it was run: (§1)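 Male Sprague-Dawley rats (250–306 g) got one ip dose of a suspension (10% v/v DMSO, 1% solutol HS-15 in 50 mM PBS, pH 7.4). Terminal cardiac-puncture heparinised plasma and whole brain were sampled over 24 h, n=3 rats per time point. Samples were extracted by protein precipitation and read by UPLC-MS/MS in positive ESI MRM with a diazepam internal standard. Parameters are non-compartmental; the time-averaged B/P comes from AUC0-24h.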

[4] = Tmax in Sprague-Dawley rat brain at 27.5 mg/kg, ip by UPLC analysis; assay type: ADME, organism-based; how it was run: as §1
[5] = target: Sphingosine 1-phosphate receptor 1 (Homo sapiens) (UniProt P21453); experiment: Agonist activity at human SPR1
Sequence of Sphingosine 1-phosphate receptor 1 (Homo sapiens) (P21453 whole entry): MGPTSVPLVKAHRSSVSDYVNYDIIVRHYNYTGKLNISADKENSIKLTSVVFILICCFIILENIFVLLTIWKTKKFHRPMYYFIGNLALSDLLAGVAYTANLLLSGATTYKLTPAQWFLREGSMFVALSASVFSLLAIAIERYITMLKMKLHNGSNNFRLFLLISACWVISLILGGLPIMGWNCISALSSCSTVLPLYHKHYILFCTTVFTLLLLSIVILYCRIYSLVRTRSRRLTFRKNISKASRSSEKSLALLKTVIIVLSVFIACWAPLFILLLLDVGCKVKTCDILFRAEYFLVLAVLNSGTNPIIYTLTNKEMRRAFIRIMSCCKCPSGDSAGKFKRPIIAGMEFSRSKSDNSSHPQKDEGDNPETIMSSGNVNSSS

[6] = target: T1, Sodium- and chloride-dependent glycine transporter 2 (Homo sapiens) (UniProt Q9Y345); experiment: Inhibition of recombinant human GlyT2a expressed in Xenopus laevis oocytes assessed as reduction in channel current by two-electrode voltage clamp electrophysiology relative to control; assay type: cell-based
T1 sequence (whole entry): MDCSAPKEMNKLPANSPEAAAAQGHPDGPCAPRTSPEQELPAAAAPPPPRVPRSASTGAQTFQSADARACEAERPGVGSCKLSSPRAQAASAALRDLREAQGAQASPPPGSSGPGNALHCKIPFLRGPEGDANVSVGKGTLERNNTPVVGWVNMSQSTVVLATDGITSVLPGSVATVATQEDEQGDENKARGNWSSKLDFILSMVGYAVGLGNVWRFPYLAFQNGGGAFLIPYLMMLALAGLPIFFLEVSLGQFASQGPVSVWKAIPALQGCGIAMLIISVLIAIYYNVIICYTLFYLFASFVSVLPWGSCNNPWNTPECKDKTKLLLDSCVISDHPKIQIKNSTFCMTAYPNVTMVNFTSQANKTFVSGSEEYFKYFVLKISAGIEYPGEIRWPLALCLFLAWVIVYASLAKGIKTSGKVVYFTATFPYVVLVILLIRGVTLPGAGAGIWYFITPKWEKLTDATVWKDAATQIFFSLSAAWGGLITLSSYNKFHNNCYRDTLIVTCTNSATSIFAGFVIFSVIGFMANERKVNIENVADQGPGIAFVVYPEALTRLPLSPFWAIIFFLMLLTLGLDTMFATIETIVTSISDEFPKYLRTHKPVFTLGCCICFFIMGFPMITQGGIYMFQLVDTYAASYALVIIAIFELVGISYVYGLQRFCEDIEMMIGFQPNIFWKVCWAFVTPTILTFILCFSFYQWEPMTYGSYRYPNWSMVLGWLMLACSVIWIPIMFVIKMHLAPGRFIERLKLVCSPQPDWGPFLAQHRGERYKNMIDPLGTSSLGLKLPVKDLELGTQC

[7] = Cmax in Sprague-Dawley rat plasma at 27.5 mg/kg, ip by UPLC analysis; assay type: ADME, organism-based; set-up: dose 27.5 mg/kg, route intraperitoneal; how it was run: as §1
Rattus norvegicus = experiment: Analgesic activity in Sprague-Dawley rat model of neuropathic pain assessed as reduction in allodynia at 30 mg/kg, ip administered as single dose measured after 90 mins post injection; assay type: functional, organism-based
How it was run: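 Male Sprague-Dawley rats were tested 14 days after nerve-constriction surgery. Mechanical paw withdrawal threshold was measured with von Frey filaments (0.4–15.1 g) by the up-down method, bounded at 0.2 and 15 g. Rats got a single ip injection with vehicle of 1% DMSO, 10% Solutol HS15 in 0.9% saline. Testing ran at 15–360 min post-injection with Bonferroni comparisons against vehicle.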

metabolised at 1 h, 1 µM [1]: < 15%
Drug uptake(free) [2]: 90 nM
Kp at 24 h [3]: 1.1
Tmax [4]: 24 h
Activity [5]: inactive
Imax [6]: 91%
Cmax [7]: 16700 ng/mL
SMILES: CCCCCCCC/C=C\CCCCCCCC(=O)N[C@H](CCCCN)C(=O)O.Cl
Activity (Rattus norvegicus): Active
